# Calls of active or inactive are those of the source. The rule behind the calls is not given here.
# Legend:
# [1] = biological target: T1, WD repeat-containing protein 5 (Homo sapiens, UniProt P61964); assay: Inhibition of 10mer-Thr-FAM probe binding to human WDR5 after 2 hrs by fluorescence polarization assay
# [2] = Antiproliferative activity against human MV4-11 cells harboring MLL-AF4 fusion protein after 72 hrs by CCK8 assay; assay type: functional, cell-based; settings: MV4-11, 72 h
# MV4-11 [3] = assay: Induction of apoptosis in human MV4-11 cells harboring MLL-AF4 fusion protein after 72 hrs by Annexin-V/propidium iodide staining based flow cytometry; assay type: functional, cell-based
# [4] = biological target: T2, Histone-lysine N-methyltransferase 2A/WDR5 (Homo sapiens) (UniProt P61964+Q03164); assay: Inhibition of MLL1-WDR5 protein-protein interaction in human MV4-11 cells harboring MLL-AF4 fusion protein assessed as inhibition of Hoxa9 gene expression at 10 uM after 7 days by RT-PCR method relative to control; assay type: cell-based
# How it was run: (§1)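 MV4-11 cells were treated with DMSO or 0.625, 1.25, 2.5 or 10 μM compound for 7 days. Hoxa9 and Meis-1 expression was measured by RT-PCR against DMSO control. Significance was tested versus the nontreated blank control.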
# [5] = biological target: T2, Histone-lysine N-methyltransferase 2A/WDR5 (Homo sapiens); assay: Inhibition of MLL1-WDR5 protein-protein interaction in human MV4-11 cells harboring MLL-AF4 fusion protein assessed as inhibition of MLL1 histone methyltransferase activity by measuring reduction in H3K4me1 level at 5 uM after 7 days by Western blot method; assay type: cell-based
# How it was run: (§2)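 MV4-11 cells were exposed to a range of concentrations for 7 days. H3K4me1 and H3K4me2 were detected by western blotting with β-actin as loading control.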
# MV4-11 [6] = assay: Induction of apoptosis in human MV4-11 cells harboring MLL-AF4 fusion protein assessed as necrotic cells at 10 uM after 72 hrs by Annexin-V/propidium iodide staining based flow cytometry (reference value: 0.15%); assay type: functional
# [7] = biological target: T2, Histone-lysine N-methyltransferase 2A/WDR5 (Homo sapiens); assay: Inhibition of MLL1-WDR5 protein-protein interaction in human MV4-11 cells harboring MLL-AF4 fusion protein assessed as inhibition of Hoxa9 gene expression at 2.5 uM after 7 days by RT-PCR method relative to control; assay type: cell-based
# How it was run: (§3)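 MV4-11 cells treated for 7 days at 0.625, 1.25, 2.5 and 10 μM, with a DMSO control. Hoxa9 and Meis-1 expression was measured by RT-PCR and compared with the untreated blank control group (*p < 0.05, **p < 0.01).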
# MV4-11 [8] = assay: Induction of apoptosis in human MV4-11 cells harboring MLL-AF4 fusion protein assessed as late apoptotic cells at 2.5 uM after 72 hrs by Annexin-V/propidium iodide staining based flow cytometry (reference value: 21.6%); assay type: functional
# [9] = biological target: T2, Histone-lysine N-methyltransferase 2A/WDR5 (Homo sapiens); assay: Inhibition of MLL1-WDR5 protein-protein interaction in human MV4-11 cells harboring MLL-AF4 fusion protein assessed as inhibition of Meis-1 gene expression at 10 uM after 7 days by RT-PCR method relative to control; assay type: cell-based; how it was run: as §1
# MV4-11 [10] = assay: Induction of apoptosis in human MV4-11 cells harboring MLL-AF4 fusion protein assessed as necrotic cells at 2.5 uM after 72 hrs by Annexin-V/propidium iodide staining based flow cytometry (reference value: 0.15%); assay type: functional
# MV4-11 [11] = assay: Induction of apoptosis in human MV4-11 cells harboring MLL-AF4 fusion protein assessed as necrotic cells at 5 uM after 72 hrs by Annexin-V/propidium iodide staining based flow cytometry (reference value: 0.15%); assay type: functional
# [12] = biological target: T1, WD repeat-containing protein 5; assay: Binding affinity to human WDR5 by isothermal titration calorimetry
# MV4-11 [13] = assay: Induction of apoptosis in human MV4-11 cells harboring MLL-AF4 fusion protein assessed as viable cells at 5 uM after 72 hrs by Annexin-V/propidium iodide staining based flow cytometry (reference value: 73.8%); assay type: functional; settings: MV4-11, 72 h, read-out: Activity
# MV4-11 [14] = assay: Induction of apoptosis in human MV4-11 cells harboring MLL-AF4 fusion protein assessed as early apoptotic cells at 5 uM after 72 hrs by Annexin-V/propidium iodide staining based flow cytometry (reference value: 4.45%); assay type: functional
# MV4-11 [15] = assay: Induction of apoptosis in human MV4-11 cells harboring MLL-AF4 fusion protein assessed as viable cells at 2.5 uM after 72 hrs by Annexin-V/propidium iodide staining based flow cytometry (reference value: 73.8%); assay type: functional; settings: MV4-11, 72 h, read-out: Activity
# [16] = biological target: MLL1/ASH2L/RBBP5/WDR5 complex (Homo sapiens, UniProt P61964+Q03164+Q15291+Q9UBL3); assay: Inhibition of recombinant MLL1/ASH2L/RBBP5/WDR5 complex histone methyltransferase activity (unknown origin) by AlphaScreen assay; assay type: protein-complex assay
# [17] = biological target: T2, Histone-lysine N-methyltransferase 2A/WDR5 (Homo sapiens); assay: Inhibition of MLL1-WDR5 protein-protein interaction in human MV4-11 cells harboring MLL-AF4 fusion protein assessed as inhibition of Meis-1 gene expression after 7 days by RT-PCR method; assay type: cell-based; how it was run: as §1
# [18] = biological target: T2, Histone-lysine N-methyltransferase 2A/WDR5 (Homo sapiens); assay: Inhibition of MLL1-WDR5 protein-protein interaction in human MV4-11 cells harboring MLL-AF4 fusion protein assessed as inhibition of MLL1 histone methyltransferase activity by measuring reduction in H3K4me2 level after 7 days by Western blot method; assay type: cell-based; how it was run: as §2
# MV4-11 [19] = assay: Induction of apoptosis in human MV4-11 cells harboring MLL-AF4 fusion protein assessed as late apoptotic cells at 10 uM after 72 hrs by Annexin-V/propidium iodide staining based flow cytometry (reference value: 21.6%); assay type: functional
# MV4-11 [20] = assay: Induction of apoptosis in human MV4-11 cells harboring MLL-AF4 fusion protein assessed as early apoptotic cells at 2.5 uM after 72 hrs by Annexin-V/propidium iodide staining based flow cytometry (reference value: 4.45%); assay type: functional
# MV4-11 [21] = assay: Induction of apoptosis in human MV4-11 cells harboring MLL-AF4 fusion protein assessed as viable cells at 10 uM after 72 hrs by Annexin-V/propidium iodide staining based flow cytometry (reference value: 73.8%); assay type: functional; settings: MV4-11, 72 h, read-out: Activity
# MV4-11 [22] = assay: Induction of apoptosis in human MV4-11 cells harboring MLL-AF4 fusion protein assessed as early apoptotic cells at 10 uM after 72 hrs by Annexin-V/propidium iodide staining based flow cytometry (reference value: 4.45%); assay type: functional
# [23] = biological target: T2, Histone-lysine N-methyltransferase 2A/WDR5 (Homo sapiens); assay: Inhibition of MLL1-WDR5 protein-protein interaction in human MV4-11 cells harboring MLL-AF4 fusion protein assessed as inhibition of Hoxa9 gene expression after 7 days by RT-PCR method; assay type: cell-based; how it was run: as §1
# [24] = biological target: T2, Histone-lysine N-methyltransferase 2A/WDR5 (Homo sapiens); assay: Inhibition of MLL1-WDR5 protein-protein interaction in human MV4-11 cells harboring MLL-AF4 fusion protein assessed as inhibition of Meis-1 gene expression at 2.5 uM after 7 days by RT-PCR method relative to control; assay type: cell-based; how it was run: as §3
# MV4-11 [25] = assay: Induction of apoptosis in human MV4-11 cells harboring MLL-AF4 fusion protein assessed as late apoptotic cells at 5 uM after 72 hrs by Annexin-V/propidium iodide staining based flow cytometry (reference value: 21.6%); assay type: functional
# [26] = Antiproliferative activity against human MV4-11 cells harboring MLL-AF4 fusion protein by CellTiter-Glo assay; assay type: functional, cell-based
# How it was run: (§4)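 Proliferation assay in leukaemia cell lines with or without an MLL fusion. MV4-11 (MLL-AF4) gives an IC50 from concentration–response. K562 carries no MLL fusion protein; compounds are tested at a single 35 μM, reported as % remaining growth activity (IC50 where determined).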
# [27] = Growth inhibition of human K562 cells after 7 days by MTS assay; assay type: functional, cell-based; settings: K562, 168 h; how it was run: as §4
structure (smiles),measurement,setting,value
Cc1c(F)ccc(C(=O)Nc2cc([N+](=O)[O-])ccc2NCCN)c1Cl,IC50,[1],> 20000 nM
Cc1c(F)c(N)cc(C(=O)Nc2cc(-c3ccc(NC(=O)CCN)cc3)ccc2N2CCN(C)CC2)c1Cl,IC50,[1],50.2 nM
same,IC50,[2],25100 nM
CCC(=O)Nc1ccc(-c2ccc(N3CCN(C)CC3)c(NC(=O)c3cc(N)c(F)c(C)c3Cl)c2)cc1,IC50,[1],81.5 nM
same,IC50,[2],6500 nM
CN1CCN(c2ccc(-c3ccc([N+](=O)[O-])cc3)cc2NC(=O)c2ccc(F)c([N+](=O)[O-])c2)CC1,IC50,[1],1090 nM
Cc1c(F)c(N)cc(C(=O)Nc2cc(-c3ccc(NC(=O)C(C)N)cc3)ccc2N2CCN(C)CC2)c1Cl (stereo unspecified),IC50,[1],15 nM
same,IC50,[2],11100 nM
CN1CCN(c2ccc(-c3ccc(N)cc3)cc2NC(=O)c2ccc(F)c(N)c2)CC1,IC50,[1],13600 nM
Cc1c(F)ccc(C(=O)Nc2cc([N+](=O)[O-])ccc2NCCCn2ccnc2)c1Cl,IC50,[1],> 20000 nM
Cc1c(F)c([N+](=O)[O-])cc(C(=O)Nc2cc(-c3ccc([N+](=O)[O-])cc3)ccc2N2CCN(C)CC2)c1Cl,IC50,[1],285 nM
Cc1c(F)c(N)cc(C(=O)Nc2cc(-c3ccc(NC(=O)CNC(=O)OC(C)(C)C)cc3)ccc2N2CCN(C)CC2)c1Cl,IC50,[1],1550 nM
same,IC50,[2],4100 nM
Cc1c(F)ccc(C(=O)Nc2cc([N+](=O)[O-])ccc2N2CCN(Cc3ccccc3)CC2)c1Cl,IC50,[1],> 20000 nM
Cc1c(F)c(N)cc(C(=O)Nc2cc(-c3ccc(NC(=O)CCCNC(=O)OC(C)(C)C)cc3)ccc2N2CCN(C)CC2)c1Cl,IC50,[1],80.4 nM
same,IC50,[2],4800 nM
COc1ccc(N2CCN(c3ccc([N+](=O)[O-])cc3NC(=O)c3ccc(F)c(C)c3Cl)CC2)cc1,IC50,[1],> 20000 nM
CC(=O)Nc1cc(C(=O)Nc2cc(-c3ccncc3)ccc2N2CCN(C)CC2)c(Cl)c(C)c1F,IC50,[1],1360 nM
Cc1c(F)c([N+](=O)[O-])cc(C(=O)Nc2cc(-c3ccncc3)ccc2N2CCN(C)CC2)c1Cl,IC50,[1],77.1 nM
Cc1c(F)c(N)cc(C(=O)Nc2cc(-c3ccc(N)cc3)ccc2N2CCN(C)CC2)c1Cl,Activity,MV4-11 [3],Dose-dependent effect
same,inhibition,[4],80%
same,inhibition,[5],Active
same,Activity,MV4-11 [6],0.15%
same,inhibition,[7],50%
same,Activity,MV4-11 [8],23.55%
same,inhibition,[9],80%
same,Activity,MV4-11 [10],0.05%
same,IC50,[2],17700 nM
same,Activity,MV4-11 [11],0%
same,Kd,[12],202 nM
same,viability at 5 µM,MV4-11 [13],58.5%
same,Activity,MV4-11 [14],7.95%
same,viability at 2.5 µM,MV4-11 [15],70.9%
same,IC50,[16],1650 nM
same,inhibition,[17],Dose-dependent effect
same,inhibition,[18],Dose-dependent effect
same,Activity,MV4-11 [19],49.75%
same,Activity,MV4-11 [20],5.5%
same,viability at 10 µM,MV4-11 [21],36.3%
same,Activity,MV4-11 [22],13.8%
same,inhibition,[23],Dose-dependent effect
same,inhibition,[24],50%
same,Activity,MV4-11 [25],33.55%
Cc1c(F)c(N)cc(C(=O)Nc2cc(-c3ccc(NC(=O)C4CCNCC4)cc3)ccc2N2CCN(C)CC2)c1Cl,IC50,[2],9200 nM
same,Kd,[12],7.5 nM
same,IC50,[16],300 nM
Cc1c(F)ccc(C(=O)Nc2cc([N+](=O)[O-])ccc2N2CCN(c3ccccn3)CC2)c1Cl,IC50,[1],> 20000 nM
CCC(CC)(NC(=O)C(C)C)C(=O)N[C@@H](CCCNC(=N)N)C(=O)NC1(C(=O)NC(c2ccc(F)cc2)c2ccc(F)cc2)CCCC1,IC50,[26],25000 nM
same,IC50,[27],37800 nM
CCCC(=O)Nc1ccc(-c2ccc(N3CCN(C)CC3)c(NC(=O)c3cc(N)c(F)c(C)c3Cl)c2)cc1,IC50,[1],76 nM
same,IC50,[2],2300 nM
